Source: ChEMBL document CHEMBL2321720, “Development of triarylsulfonamides as novel anti-inflammatory agents” (Bioorg Med Chem Lett, 2013)
In brackets after ≈: the same amount, converted by molar mass.

Tests used:
[1] = Thermodynamic aqueous solubility of the compound in fasted state simulated intestinal fluid after 24 hrs by HPLC analysis; type: physicochemical; conditions: read-out: Therm_solubility
Method in brief: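 Solubility in FaSSIF. The sample was filtered and concentration measured by HPLC/UV.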

[2] = Apparent permeability from apical to basolateral side of human Caco2 cells; type: ADME, cell-based; conditions: Caco-2
[3] = Apparent permeability from basolateral to apical side of human Caco2 cells; type: ADME, cell-based; conditions: Caco-2
[4] = Cmax in rat at […], po; type: ADME, organism-based; set-up: dose 2.5 mg/kg, route oral; conditions: in vivo
[5] = Tmax in rat at […], po; type: ADME, organism-based; set-up: dose 2.5 mg/kg, route oral; conditions: in vivo
[6] = AUC in rat at […], po; type: ADME, organism-based; set-up: dose 2.5 mg/kg, route oral; conditions: plasma
[7] = Oral bioavailability in rat at […]; type: ADME, organism-based; conditions: in vivo

| Structure (SMILES) | solubility thermodynamic at 24 h [1] [µg/mL] | also measured |
| --- | --- | --- |
| O=S(=O)(Nc1cccc(CO)c1)c1ccc(-c2ccccc2)cc1 | 11 (≈ 32.4 µM) | – |
| O=S(=O)(Nc1cc(CO)ccc1O)c1ccc(-c2ccc(F)cc2F)cc1 | 12 (≈ 30.7 µM) | – |
| O=S(=O)(Nc1cccc(CO)c1)c1ccc(-c2ccc(F)cc2F)cc1 | 50 (≈ 133 µM) | – |
| O=S(=O)(Nc1cccc(CO)c1)c1ccc(-c2ccc(Cl)cc2Cl)cc1 | 40 (≈ 98 µM) | Papp A→B [2]: 1.5 ×10⁻⁶ cm/s; Papp B→A [3]: 5.5 ×10⁻⁶ cm/s; Cmax [4]: 30 ng/mL; Tmax [5]: 50 min; AUC [6]: 110 ng·h/mL; bioavailability [7]: 8% |
| O=S(=O)(Nc1cccc(CO)c1)c1ccc(-c2ccc(Cl)cc2F)cc1 | 73 (≈ 186 µM) | – |
| O=S(=O)(Nc1ccc(CO)c(CO)c1)c1ccc(-c2ccc(F)cc2F)cc1 | 32 (≈ 78.9 µM) | – |
| O=S(=O)(Nc1cccc(CO)c1)c1ccc(-c2ccc(F)cc2)cc1Cl | 25 (≈ 63.8 µM) | – |
| O=S(=O)(Nc1ccc(-c2ccc(Cl)cc2Cl)cc1)c1cccc(CO)c1 | 40 (≈ 98 µM) | – |
| O=S(=O)(Nc1cccc(CO)c1)c1ccc(-c2ccccc2F)cc1 | 57 (≈ 159 µM) | – |

Now from value to compound, other results behind:

| solubility thermodynamic at 24 h [1] [µg/mL] | Structure (SMILES) | also measured |
| --- | --- | --- |
| 12 (≈ 27.8 µM) | Cc1c(CO)cccc1NS(=O)(=O)c1ccc(-c2ccc(Br)cc2)cc1 | – |
| 12 (≈ 27.6 µM) | O=S(=O)(Nc1cc(CO)ccc1O)c1ccc(-c2ccc(Br)cc2)cc1 | – |
| 21 (≈ 59.4 µM) | Cc1ccc(-c2ccc(S(=O)(=O)Nc3cccc(CO)c3)cc2)cc1 | – |
| 43 (≈ 110 µM) | Cc1c(CO)cccc1NS(=O)(=O)c1ccc(-c2ccc(F)cc2F)cc1 | – |
| 22 (≈ 52.6 µM) | O=S(=O)(Nc1cccc(CO)c1)c1ccc(-c2ccc(Br)cc2)cc1 | – |
| 47 (≈ 109 µM) | Cc1ccc(CO)cc1NS(=O)(=O)c1ccc(-c2ccc(Br)cc2)cc1 | – |
| 4 (≈ 9.21 µM) | O=S(=O)(Nc1ccc(O)c(CO)c1)c1ccc(-c2ccc(Br)cc2)cc1 | – |
| 11 (≈ 24.3 µM) | O=S(=O)(Nc1cc(CO)ccc1Cl)c1ccc(-c2ccc(Br)cc2)cc1 | – |
| 19 (≈ 43.7 µM) | O=S(=O)(Nc1cccc(CO)c1O)c1ccc(-c2ccc(Br)cc2)cc1 | – |
| 14 (≈ 30.9 µM) | O=S(=O)(Nc1cccc(CO)c1Cl)c1ccc(-c2ccc(Br)cc2)cc1 | – |
| 24 (≈ 64.6 µM) | Cc1c(CO)cccc1NS(=O)(=O)c1ccc(-c2ccc(F)cc2)cc1 | – |
